Results taken from ChEMBL document CHEMBL5154719, “Probing Embryonic Development Enables the Discovery of Unique Small-Molecule Bone Morphogenetic Protein Potentiators” (J Med Chem, 2022).
Activity calls are given as the source filed them. No cut-off for these calls is given here.

Experiments:
[1] = tested on: Embryonic stem cell; assay: Induction of cardiac differentiation in mouse ESC transfected with Myh6-GFP treated for 48 hrs and measured after 3 to 6 days by imaging analysis; type: functional, cell-based; conditions: time 3-6 day
Procedure, shortened: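 mESC-Myh6-GFP seeded on 0.1% gelatine at 500 cells/well in LIF-free medium to differentiate spontaneously (day 0). Inhibitors given dose-dependently for 48 h over the stated day windows. Medium later changed to complete LIF-free medium. On day 11, cells PFA-fixed and DAPI-stained. GFP+ cardiomyocytes quantified by high-content imaging, normalized to DMSO; mean ± SEM.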

[2] = tested on: C2C12; assay: Induction of BMP-dependent osteogenesis in mouse C2C12 cells incubated for 72 hrs; type: functional, cell-based
Procedure, shortened: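 C2C12 myoblasts, 2000 cells/well in DMEM with 6% heat-inactivated FBS, grown 16 h; compounds added in triplicate, then BMP-4 at 7.5 ng/mL; 72 h. ALP activity read by luminescence after lysis with CDP-Star substrate, 1 h at room temperature in the dark. Activity with 7.5 ng/mL BMP-4 in DMSO set to 100%. EC50 by curve fitting.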

[3] = target: Glycogen synthase kinase-3 beta (Homo sapiens, UniProt P49841); assay: Inhibition of GSK3beta (unknown origin)
[4] = Induction of alkaline phosphatase activation in mouse C2C12 cells assessed as fold increase incubated in presence of 50 ng/ml BMP4 at 1 uM relative to BMP4 alone; type: functional
[5] = Inhibition of DMH-1 induced cardiogenesis in mouse ESC transfected with Myh6-GFP; type: functional, cell-based; conditions: embryonic stem cell
Procedure, shortened: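 mESC-Myh6-GFP, 500 cells/well on gelatine, LIF-free medium from day 0. On day 3, compounds added (triplicates for IC50) with DMH-1 at 0.5 μM final, 0.2% DMSO, 6% FBS; 24 h. Medium then changed, refreshed days 7 and 9. Day 11: PFA fixation, DAPI stain, automated imaging of GFP intensity and cell count, normalized to DMH-1. Cell count below 70% of DMH-1 flagged as cytotoxic.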

[6] = tested on: C2C12; assay: Potentiation of BMP receptor in mouse C2C12 cells assessed as increase in Id2 gene expression level incubated for 24 hrs by qRT-PCR analysis; conditions: filed as activator
[7] = tested on: C2C12; assay: […] of osteoblastogenesis in mouse C2C12 cells assessed as upregulation of Ocn gene expression in presence of BMP4 at 1 uM measured after 72 hrs; type: functional, cell-based
Procedure, shortened: (§1)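 C2C12 cells plated at 1 × 10⁵ cells/well and treated with compound (1 μM) plus BMP-4 (7.5 ng/mL) or DMSO for 72 h. RNA isolated and transcripts quantified by qRT-PCR using the ΔΔCp method. Mean of triplicates ± SD, normalized to DMSO.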

[8] = tested on: C2C12; assay: […] of osteoblastogenesis in mouse C2C12 cells assessed as upregulation of Col1a1 gene expression in presence of BMP4 at 1 uM measured after 72 hrs; type: functional, cell-based; procedure, shortened: as §1
[9] = tested on: C2C12; assay: Potentiation of BMP receptor in mouse C2C12 cells assessed as decrease in cytoplasmic Smad2 level incubated for 24 hrs in presence of […]/BMP by Western blot analysis; type: cell-based; conditions: filed as activator
Procedure, shortened: (§2)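 C2C12 cells exposed to compound with TGFβ-2 (10 ng/mL) for 24 h; for nuclear readout, a further 30 min BMP-4 at 2 ng/mL. Cytoplasmic and nuclear fractions isolated in HEPES buffers, pH 7.5, with phosphatase and protease inhibitors. Smads detected by Western blot, luminescence normalized to total protein per lane (trichloroethanol stain), then to DMSO.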

[10] = tested on: C2C12; assay: […] of osteoblastogenesis in mouse C2C12 cells assessed as upregulation of Opn gene expression in presence of BMP4 at 1 uM measured after 72 hrs; type: functional, cell-based; procedure, shortened: as §1
[11] = tested on: C2C12; assay: Potentiation of BMP receptor in mouse C2C12 cells assessed as increase in Id1 gene expression level incubated for 24 hrs by qRT-PCR analysis; conditions: filed as activator
[12] = tested on: SAOS-2; assay: Induction of osteoblastic mineralization in human SAOS-2 cells at 25 nM followed by BMP-4 addition measured after 11 days of osteogenic differentiation; type: functional, cell-based; conditions: time 11.0 day
Procedure, shortened: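 SaOS-2 cells, 8×10³ cells/well, in osteogenic medium (10 mM β-glycerophosphate, 0.2 mM ascorbic acid, 10 nM dexamethasone) with 2 ng/mL BMP-4 or BMP-2 for 11 days. Medium and compound changed every 3 days; ascorbate refreshed daily; DMSO 0.01% vehicle. Mineralization by von Kossa staining; stained area quantified from at least four images per condition at 100× magnification.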

[13] = tested on: C2C12; assay: […] of osteoblastogenesis in mouse C2C12 cells assessed as upregulation of Runx2 gene expression in presence of BMP4 at 1 uM measured after 72 hrs; type: functional, cell-based; procedure, shortened: as §1
[14] = tested on: C2C12; assay: […] of osteoblastogenesis in mouse C2C12 cells assessed as upregulation of Osx gene expression in presence of BMP4 at 1 uM measured after 72 hrs; type: functional, cell-based; procedure, shortened: as §1
[15] = tested on: C2C12; assay: […] of osteoblastogenesis in mouse C2C12 cells assessed as upregulation of Alp gene expression in presence of BMP4 at 1 uM measured after 72 hrs; type: functional, cell-based; procedure, shortened: as §1
[16] = tested on: C2C12; assay: Potentiation of BMP receptor in BMP-4 stimulated mouse C2C12 cells assessed as decrease in cytoplasmic Smad2 level preincubated for 24 hrs followed by BMP-4 stimulation and measured after 30 mins in presence of […]/BMP by Western blot analysis; type: cell-based; conditions: filed as activator, time 24.5 hrs; procedure, shortened: as §2
[17] = tested on: Embryonic stem cell; assay: Induction of cardiac differentiation in mouse ESC transfected with Myh6-GFP treated for 48 hrs and measured after 4 to 6 days by imaging analysis; type: functional, cell-based; conditions: time 4-6 day

Sequence of Glycogen synthase kinase-3 beta (P49841 whole entry): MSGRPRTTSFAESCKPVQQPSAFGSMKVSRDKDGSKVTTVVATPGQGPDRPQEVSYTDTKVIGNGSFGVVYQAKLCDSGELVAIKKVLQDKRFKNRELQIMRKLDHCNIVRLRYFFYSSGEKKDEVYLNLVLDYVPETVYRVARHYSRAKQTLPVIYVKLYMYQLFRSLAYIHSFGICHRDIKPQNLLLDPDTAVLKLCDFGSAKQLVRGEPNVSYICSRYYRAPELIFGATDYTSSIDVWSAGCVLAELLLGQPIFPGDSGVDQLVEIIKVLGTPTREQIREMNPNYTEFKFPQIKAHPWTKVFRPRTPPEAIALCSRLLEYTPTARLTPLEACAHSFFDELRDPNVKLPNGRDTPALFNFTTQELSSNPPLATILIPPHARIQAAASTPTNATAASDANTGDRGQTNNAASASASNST

SMILES: c1cc(-c2cnn3cc(-c4ccc(OCCN5CCCCC5)cc4)cnc23)ccn1
- Activity [1]: Active

SMILES: Cc1cc(Nc2cc(Cl)nc(Oc3ccc([N+](=O)[O-])cc3)n2)n[nH]1
- Activity [2]: Active
- IC50 [3]: 2 nM
- fold change (FC) [4]: 2
- IC50 [5]: 200 nM

SMILES: O=c1c(-c2ccc(C(F)(F)F)cc2)c(-n2cncn2)oc2ccccc12
- Activity [6]: Active
- Activity [7]: Active
- Activity [2]: Active
- Activity [8]: Active
- Activity [9]: Active
- Activity [10]: Active
- Activity [11]: Active
- Activity [12]: Active
- Activity [13]: Active
- Activity [14]: Active
- Activity [15]: Active
- Activity [16]: Active
- IC50 [5]: 200 nM

SMILES: NC(=O)c1ccc(-c2nc(-c3ccccn3)c(-c3ccc4c(c3)OCO4)[nH]2)cc1
- Activity [17]: Active
